# According to ChEMBL document CHEMBL1143047, “Aminoglycoside antibiotic derivatives: preparation and evaluation of toxicity on cochlea and vestibular tissues and antimicrobial activity” (Bioorg Med Chem, 2007):
# Calls of active or inactive are those of the source.
# Assays:
# [1] = species on record: Cavia porcellus; assay: Ototoxicity assessed as cochlear inner cells damage in Albino guinea pig with transtympanic application in right ear relative to left ear control; assay type: toxicity, organism-based; design: concentration or dose not given beside the values; details: other
# Summary of the method: (§1)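 Albino guinea pigs (400–600 g) screened by Preyer reflex and otoscopy, with DPOAE/BEAP thresholds up to 5 dB in both ears under ketamine 65 mg/kg. Right ear got a transtympanic sample (0.08–0.10 mL, 0.22 mmol/mL, in water or DMSO); left ear got saline or DMSO; 06 animals. Cochlear hair cells and vestibule (semicircular channels, utriculus, sacculus) scored by SEM after glutaraldehyde/osmium fixation.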
# [2] = species on record: Cavia porcellus; assay: Ototoxicity assessed as cochlear outer cells damage in Albino guinea pig with transtympanic application in right ear relative to left ear control; assay type: toxicity, organism-based; design: concentration or dose not given beside the values; details: other; summary of the method: as §1
# [3] = species on record: Cavia porcellus; assay: Ototoxicity assessed as vestibular damage in Albino guinea pig with transtympanic application in right ear relative to left ear control; assay type: toxicity, organism-based; design: concentration or dose not given beside the values; details: in vivo, other; summary of the method: as §1
# [4] = tested on: Micrococcus luteus; assay: Antimicrobial activity against Micrococcus luteus ATCC 9341 at 15 mg/ml after 24 hrs by micro dilution method; assay type: functional, organism-based
# Summary of the method: (§2)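 Broth microdilution with about 5 × 10^4 CFU/mL per well. Compounds were dissolved in sterile water or in 10% DMSO/water and tested at 15 mg/mL in duplicate. Incubation was 24 h at 35 °C. Growth was scored qualitatively by medium turbidity (growth or no growth) against an inoculated-medium positive control and a medium-only negative control.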
# [5] = tested on: Staphylococcus aureus; assay: Antimicrobial activity against Staphylococcus aureus ATCC 6538 at 15 mg/ml after 24 hrs by micro dilution method; assay type: functional, organism-based; summary of the method: as §2
# [6] = tested on: Staphylococcus epidermidis; assay: Antimicrobial activity against Staphylococcus epidermidis ATCC 12228 at 15 mg/ml after 24 hrs by micro dilution method; assay type: functional, organism-based; summary of the method: as §2
# [7] = tested on: Escherichia coli; assay: Antimicrobial activity against Escherichia coli ATCC 25922 at 15 mg/ml after 24 hrs by micro dilution method; assay type: functional, organism-based; summary of the method: as §2
# [8] = tested on: Pseudomonas aeruginosa; assay: Antimicrobial activity against Pseudomonas aeruginosa ATCC 27853 at 15 mg/ml after 24 hrs by micro dilution method; assay type: functional, organism-based; summary of the method: as §2
compound,measurement,setting,value
COC1OC[C@@H](O)[C@@H](O[C@H]2O[C@@H](CN)[C@@H](O)[C@H](O)[C@H]2N)[C@H]1O (some centres undefined) [METHYL-NEOBIOSAMINIDE B],Activity,[1],0%
same,Activity,[2],0%
same,Activity,[3],100%
same,Activity,[4],Active
same,Activity,[5],Active
same,Activity,[6],Active
same,Activity,[7],Active
same,Activity,[8],Active
NC[C@H]1O[C@H](O[C@H]2[C@H](O)[C@@H](O)[C@H](N)C[C@@H]2N)[C@H](N)[C@@H](O)[C@@H]1O [NEAMINE],Activity,[1],0%
same,Activity,[2],100%
same,Activity,[3],100%
same,Activity,[4],Active
same,Activity,[5],Active
same,Activity,[6],Active
same,Activity,[7],Active
same,Activity,[8],Active
CC(=O)NC[C@H]1O[C@H](O[C@@H]2[C@@H](O)[C@H](O)[C@@H](NC(C)=O)C[C@H]2NC(C)=O)[C@H](NC(C)=O)[C@@H](O)[C@@H]1O,Activity,[1],0%
same,Activity,[2],0%
same,Activity,[3],0%
same,Activity,[4],Active
same,Activity,[5],Active
same,Activity,[6],Active
same,Activity,[7],Active
same,Activity,[8],inactive
COc1ccc(/C=N\[C@H]2[C@@H](O[C@@H]3[C@@H](O)[C@H](O)[C@@H](/N=C/c4ccc(OC)cc4)C[C@H]3/N=C/c3ccc(OC)cc3)O[C@H](C/N=C/c3ccc(OC)cc3)[C@@H](O)[C@@H]2O)cc1,Activity,[1],100%
same,Activity,[2],0%
same,Activity,[3],0%
O=C(NC[C@H]1O[C@H](O[C@@H]2[C@@H](O)[C@H](O)[C@@H](NC(=O)OCc3ccccc3)C[C@H]2NC(=O)OCc2ccccc2)[C@H](NC(=O)OCc2ccccc2)[C@@H](O)[C@@H]1O)OCc1ccccc1,Activity,[1],0%
same,Activity,[2],100%
same,Activity,[3],0%
NC[C@@H]1O[C@H](O[C@H]2[C@@H](O)[C@H](O[C@@H]3[C@@H](O)[C@H](N)C[C@H](N)[C@H]3O[C@H]3O[C@H](CN)[C@@H](O)[C@H](O)[C@H]3N)O[C@@H]2CO)[C@H](N)[C@@H](O)[C@@H]1O [FRAMYCETIN],Activity,[1],0%
same,Activity,[2],100%
same,Activity,[3],50%
same,Activity,[4],Active
same,Activity,[5],Active
same,Activity,[6],Active
same,Activity,[7],Active
same,Activity,[8],Active
N[C@@H]1C[C@H](N)[C@@H](O)[C@H](O)[C@H]1O,Activity,[1],0%
same,Activity,[2],0%
same,Activity,[3],0%
same,Activity,[4],Active
same,Activity,[5],inactive
same,Activity,[6],inactive
same,Activity,[7],inactive
same,Activity,[8],inactive
COC(=O)NC[C@H]1O[C@H](O[C@@H]2[C@@H](O)[C@H](O)[C@@H](NC(=O)OC)C[C@H]2NC(=O)OC)[C@H](NC(=O)OC)[C@@H](O)[C@@H]1O,Activity,[1],0%
same,Activity,[2],0%
same,Activity,[3],0%
